Measured values gathered from unrelated publications.
Protocols differ between the studies behind these lines.
Target: 3-phosphoinositide-dependent protein kinase 1 (PDPK1, Homo sapiens, UniProt O15530)
One construct used (O15530 1-556): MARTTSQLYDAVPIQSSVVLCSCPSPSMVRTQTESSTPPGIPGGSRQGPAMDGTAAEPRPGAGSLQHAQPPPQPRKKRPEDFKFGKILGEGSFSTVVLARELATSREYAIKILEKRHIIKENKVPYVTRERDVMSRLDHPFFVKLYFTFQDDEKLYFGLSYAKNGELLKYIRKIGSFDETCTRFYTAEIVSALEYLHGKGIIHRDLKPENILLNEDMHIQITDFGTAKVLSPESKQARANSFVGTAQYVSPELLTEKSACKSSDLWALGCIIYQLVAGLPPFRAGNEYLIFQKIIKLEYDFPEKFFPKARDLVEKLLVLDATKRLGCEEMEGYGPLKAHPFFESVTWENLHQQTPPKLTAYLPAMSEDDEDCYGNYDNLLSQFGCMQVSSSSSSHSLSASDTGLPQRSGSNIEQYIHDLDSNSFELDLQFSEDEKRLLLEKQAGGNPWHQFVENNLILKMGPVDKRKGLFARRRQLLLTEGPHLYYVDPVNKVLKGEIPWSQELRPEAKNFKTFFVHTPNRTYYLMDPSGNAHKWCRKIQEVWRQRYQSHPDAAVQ

| SMILES | observed | action | technique | tested at | endpoint | result |
| --- | --- | --- | --- | --- | --- | --- |
| COc1cc(Nc2cnc(C#N)c(O[C@H](C)CN(C)C)n2)ncc1-c1cnn(C)c1 | enzyme activity | inhibitor | radiometric | 1 µM | remaining activity | 76% |
| CCN(CC)CCNC(=O)c1c(C)[nH]c(/C=C2\C(=O)Nc3ccc(F)cc32)c1C | cell-free assay |  |  | 0.5 µM | remaining signal | 81.6% |
| COc1cccc(CNC(=O)c2nc3scc(COCc4ccc(C(=O)O)cc4)c3c(=O)[nH]2)c1 | cell-free assay |  | competition with immobilised ligand | 1 µM | remaining binding | 87.8% |
| O=Nc1c(-c2c(O)[nH]c3ccccc23)[nH]c2ccccc12 | cell-free assay |  |  | 0.5 µM | remaining signal | 93% |
| CC(=O)C1=C(C)N(c2cccc(C(F)(F)F)c2)C(=O)N[C@@H]1c1ccc(C#N)nc1 | cell-free assay |  | competition with immobilised ligand | 1 µM | remaining binding | 93.4% |
| Nc1nc(Nc2ccccc2)sc1C(=O)c1c(F)cccc1F | enzyme activity | inhibitor |  | 10 µM | remaining activity | 65% |
| CNC(=O)c1ccc(Nc2ncc(C(F)(F)F)c(NCc3nccnc3N(C)S(C)(=O)=O)n2)cc1 | cell-free assay |  | competition with immobilised ligand | 0.1 µM | remaining binding | 81% |
| CNC(=O)c1cc(Oc2ccc(NC(=O)Nc3ccc(Cl)c(C(F)(F)F)c3)cc2)ccn1 | cell-free assay |  | competition with immobilised ligand | 0.1 µM | remaining binding | 100% |
| Nc1ncnc2occ(-c3ccc(NC(=O)Nc4cc(C(F)(F)F)ccc4F)cc3)c12 | cell-free assay | inhibitor |  | 20 µM | remaining signal | 4.3% |
| Oc1cccc(-c2nc(N3CCOCC3)c3oc4ncccc4c3n2)c1 | enzyme activity | inhibitor |  | 10 µM | remaining activity | 107% |
| O=C1Nc2ccc(Cl)cc2C1=Cc1cc(Cl)c(O)c(Cl)c1 | cell-free assay |  |  | 0.5 µM | remaining signal | 103% |
| CNC(=O)Nc1ccc2c(c1)[C@@]1(CC2)OC(=O)N(CC(=O)N(Cc2ccc(F)cc2)[C@@H](C)C(F)(F)F)C1=O | cell-free assay |  | competition with immobilised ligand | 1 µM | remaining binding | 85% |
| O=C(Nc1cnn(-c2csc(C(=O)NC3COC3)c2)c1)Nc1c(F)cccc1Cl | enzyme activity | inhibitor |  | 5 µM | remaining activity | 99.6% |
| CC(C)(C)c1nc2c3cc[nH]c(=O)c3c3cc(F)ccc3c2[nH]1 | cell-free assay |  |  | 0.5 µM | remaining signal | 27% |
| CC(C)(C)c1nc2c(s1)c1nc(N)ncc1c1ccc(NS(=O)(=O)c3c(F)cccc3F)c(F)c12 | enzyme activity | inhibitor | radiometric | 1 µM | remaining activity | 82% |
| Cn1c(=O)n(-c2ccc(C(C)(C)C#N)cc2)c2c3cc(-c4cnc5ccccc5c4)ccc3ncc21 | enzyme activity | inhibitor |  | 10 µM | remaining activity | 98% |
| Nc1nc(NC2CCCCC2)sc1C(=O)c1ccccc1 | enzyme activity | inhibitor |  | 10 µM | remaining activity | 106% |
| COc1cc(/C=C/C(=O)CC(=O)/C=C/c2ccc(O)c(OC)c2)ccc1O | enzyme activity | inhibitor |  | 1 µM | activity vs control | 90% |
| CCCCN(CCCC)C(=O)CN1C[C@H](c2cc(OC)c3c(c2)OCO3)[C@@H](C(=O)O)[C@@H]1CC(C)(C)CCC | cell-free assay |  | competition with immobilised ligand | 1 µM | remaining binding | 100% |
| Cc1sc(C(=O)NC2COC2)cc1-n1cc(NC(=O)Nc2c(F)cccc2Cl)cn1 | enzyme activity | inhibitor |  | 10 µM | remaining activity | 99.2% |
| COCCOc1nc(-c2ccc(Cl)nc2)nc2c1CN(C(=O)c1ncn3ccccc13)CC2 | cell-free assay |  | competition with immobilised ligand | 0.1 µM | remaining binding | 90% |
| COc1ccc(COc2ccc(Cc3cnc(N)nc3N)cc2OC)cc1 | cell-free assay |  |  | 0.5 µM | remaining signal | 89.4% |
| O=C1NC(c2ccccn2)Sc2ccccc21 (centres unmarked) | cell-free assay |  | competition with immobilised ligand | 1 µM | remaining binding | 97% |
| Cc1cc(NC(=O)c2cccc3cc(-c4cccc5[nH]nc(N)c45)ccc23)ccc1F | enzyme activity | inhibitor |  | 0.1 µM | activity vs control | 101% |
| Cc1ccc(NC(=O)c2ccc(C)c(C(F)(F)F)c2)cc1C#Cc1nn(C2CCC(O)CC2)c2ncnc(N)c12 (centres unmarked) | cell-free assay |  |  | 10 µM | remaining signal | 113% |
| CS(=O)(=O)N1CCCC(NC(=O)[C@H](CCC2CCCCC2)NC(=O)c2ccc(CNc3ncnc4c3nnn4-c3ccccc3)cc2)C1 (some centres unmarked) | cell-free assay |  | competition with immobilised ligand | 0.1 µM | remaining binding | 99% |
